Measured values as given in ChEMBL document CHEMBL4823286, “Synthesis and evaluation of novel 2,4-diaminopyrimidines bearing a sulfoxide moiety as anaplastic lymphoma kinase (ALK) inhibition agents” (Bioorg Med Chem Lett, 2021).

What was measured:
[1] = tested on: BaF3; test: Antiproliferative activity against mouse BaF3 cells overexpressing ALK assessed as inhibition of cell proliferation measured by CCK8 assay; assay type: functional, cell-based
Outline: (§1)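 Cell proliferation inhibition; IC50 given as mean ± SD of three independent experiments.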

[2] = tested on: NCI-H2228; test: Antiproliferative activity against human NCI-H2228 cells assessed as inhibition of cell proliferation measured by CCK8 assay; assay type: functional, cell-based; outline: as §1
[3] = tested on: NCI-H2228; test: Induction of apoptosis in human NCI-H2228 cells assessed as late apoptotic cells at 25 nM measured after 48 hrs by Annexin V-FITC/PI staining based flow cytometry assay (reference value: 0.23%); assay type: functional
Outline: (§2)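 After 24 h or 48 h exposure (5, 25, 50 nM; DMSO 0.01% control), NCI-H2228 cells were harvested, double-stained with Annexin V-FITC and PI and run on flow cytometry. Stage percentages quantified by software; three experiments, representative shown.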

[4] = tested on: NCI-H2228; test: Induction of apoptosis in human NCI-H2228 cells assessed as necrotic cells at 25 nM measured after 48 hrs by Annexin V-FITC/PI staining based flow cytometry assay (reference value: 2.88%); assay type: functional; outline: as §2
[5] = tested on: NCI-H2228; test: Induction of apoptosis in human NCI-H2228 cells assessed as late apoptotic cells at 25 nM measured after 24 hrs by Annexin V-FITC/PI staining based flow cytometry assay (reference value: 2.02%); assay type: functional; outline: as §2
[6] = tested on: NCI-H2228; test: Induction of apoptosis in human NCI-H2228 cells assessed as early apoptotic cells at 25 nM measured after 24 hrs by Annexin V-FITC/PI staining based flow cytometry assay (reference value: 2.18%); assay type: functional; outline: as §2
[7] = tested on: NCI-H2228; test: Induction of apoptosis in human NCI-H2228 cells assessed as early apoptotic cells at 25 nM measured after 48 hrs by Annexin V-FITC/PI staining based flow cytometry assay (reference value: 1.58%); assay type: functional; outline: as §2
[8] = tested on: NCI-H2228; test: Induction of apoptosis in human NCI-H2228 cells assessed as viable cells at 25 nM measured after 48 hrs by Annexin V-FITC/PI staining based flow cytometry assay (reference value: 95.3%); assay type: functional; details: read-out: Activity; outline: as §2
[9] = tested on: NCI-H2228; test: Induction of apoptosis in human NCI-H2228 cells assessed as viable cells at 25 nM measured after 24 hrs by Annexin V-FITC/PI staining based flow cytometry assay (reference value: 95.6%); assay type: functional; details: read-out: Activity; outline: as §2
[10] = tested on: NCI-H2228; test: Induction of apoptosis in human NCI-H2228 cells assessed as necrotic cells at 25 nM measured after 24 hrs by Annexin V-FITC/PI staining based flow cytometry assay (reference value: 0.21%); assay type: functional; outline: as §2

IC50 [1]	IC50 [2]	Structure (SMILES)	further results
75 nM	2630 nM	CC[S+]([O-])c1ccccc1Nc1nc(Nc2cc(N)c(N(C)CCN(C)C)cc2OC)ncc1Cl (stereo unspecified)	
128 nM	134 nM	CC[S+]([O-])c1cc(Cl)ccc1Nc1nc(Nc2ccc(N3CCN(C)CC3)cc2OC)ncc1Cl (stereo unspecified)	
26.3 nM	69.3 nM	CC[S+]([O-])c1ccccc1Nc1nc(Nc2ccc(N(C)CCN(C)C)cc2OC)ncc1Cl (stereo unspecified)	
26.7 nM	64.5 nM	CC[S+]([O-])c1cc(F)ccc1Nc1nc(Nc2ccc(N3CCCN(C)CC3)cc2OC)ncc1Cl (stereo unspecified)	
34.7 nM	84.3 nM	CC[S+]([O-])c1cc(F)ccc1Nc1nc(Nc2ccc(N(C)CCN(C)C)cc2OC)ncc1Cl (stereo unspecified)	
85.7 nM	704 nM	CC[S+]([O-])c1cc(F)ccc1Nc1nc(Nc2ccc(N3CCN(C(C)=O)CC3)cc2OC)ncc1Cl (stereo unspecified)	
8.49 nM	31.2 nM	COc1cc(N2CCC(N3CCN(C)CC3)CC2)ccc1Nc1ncc(Cl)c(Nc2ccccc2P(C)(C)=O)n1 [BRIGATINIB]	Activity [3]: 31%; Activity [4]: 4.32%; Activity [5]: 3.47%; Activity [6]: 14.4%; Activity [7]: 12.7%; viability at 0.025 µM [8]: 52%; viability at 0.025 µM [9]: 81.9%; Activity [10]: 0.2%
35.4 nM	55.4 nM	CCC(=O)Nc1cc(Nc2ncc(Cl)c(Nc3ccccc3[S+]([O-])CC)n2)c(OC)cc1N(C)CCN(C)C (stereo unspecified)	
48.9 nM	104 nM	CC[S+]([O-])c1cc(F)ccc1Nc1nc(Nc2ccc(N3CCN(C)CC3)cc2OC)ncc1Cl (stereo unspecified)	
